Measurements: ChEMBL document CHEMBL4680332, “Lead optimization of 2-hydroxymethyl imidazoles as non-hydroxamate LpxC inhibitors: Discovery of TP0586532” (Bioorg Med Chem, 2021)
Converted amounts (≈) assume the structure as drawn.

Legend:
Klebsiella pneumoniae [1] = experiment: Antibacterial activity against Klebsiella pneumonia ATCC 13883 by CLSI based broth microdilution method; assay type: functional
In short: (§1)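 Broth microdilution MIC per CLSI method; E. coli ATCC 25922 and K. pneumoniae ATCC 13883.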

Escherichia coli = experiment: Antibacterial activity against Escherichia coli ATCC 25922 by CLSI based broth microdilution method; assay type: functional; in short: as §1
[2] = Inhibition of Escherichia coli LpxC using DP-3-0-(R-3-hydroxymyristoy1)-N-acetylglucosamine as substrate incubated for 120 mins by fluorescamine assay
[3] = Protein binding in ICR mouse serum at 1 ug/ml incubated for 4 hrs by LC-MS/MS analysis; assay type: ADME, cell-free; conditions: at 1 µg/mL, read-out: PB (converted)
In short: (§2)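 Equilibrium dialysis at 1 µg/mL final in pooled male ICR mouse serum or human volunteer serum (no anticoagulant). Dialyzed against 50 mM sodium phosphate buffer at 37 °C for 4 h (5% CO2, MWCO 12000–14000). Compound on each side measured by LC-MS/MS; binding % = (Cs−Cb)/Cs×100.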

[4] = Protein binding in human serum at 1 ug/ml incubated for 4 hrs by LC-MS/MS analysis; assay type: ADME, cell-free; conditions: at 1 µg/mL, read-out: PB (converted); in short: as §2
[5] = Toxicity in iv dosed ICR mouse assessed as maximum tolerated dose; assay type: organism-based; conditions: in vivo
In short: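 Exploratory MTD study in male ICR mice (n = 2): a single intravenous tail-vein injection at dose levels of up to 200 mg/kg.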

Klebsiella pneumoniae [6] = experiment: In vivo antibacterial activity against Klebsiella pneumonia ATCC BAA-2343 infected in ICR mouse assessed as reduction in bacterial burden in lung at 50 mg/kg, sc administered after 2 hrs of infection and measured after 26 hrs of infection; assay type: functional; conditions: time 24 hrs
In short: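 Female ICR mice (5 weeks) made neutropenic with cyclophosphamide ip, 150 and 100 mg/kg at days −4 and −1. Intranasal inoculation with 1.5–1.9 × 10^6 CFU. Compound in 10w/v% HP-β-CD given sc 2 h post-infection (n = 5). Lung viable counts at 2 h (control) and 26 h; mean log change versus start of therapy.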

Klebsiella pneumoniae [7] = experiment: In vivo antibacterial activity against Klebsiella pneumonia 4102 infected in ICR mouse assessed as mouse survival rate at 25 mg/kg, sc administered once after 1 hr of infection and observed for 7 days relative to control; assay type: functional; conditions: time 7 day
In short: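 Four-week-old male ICR mice given K. pneumoniae 4102 intraperitoneally (3.8–5.5 × 10^6 CFU/mouse) in 0.5 mL suspension with 3w/v% mucin. Compound in 10w/v% HP-β-CD, single subcutaneous dose 1 h post-inoculation (n = 6). Survival followed for 7 days.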

[8] = Cardiotoxicity in iv dosed Hartley guinea pig assessed as decrease in heart rate measured after 30 mins; assay type: toxicity, organism-based, Cavia porcellus; conditions: in vivo, 0.5 h
In short: (§3)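 Guinea pigs (6–7 weeks) anesthetized with pentobarbital 60 mg/kg ip, then infused iv at 8 mg/kg/h; ventilated at 15 mL/kg, 60/min. Vehicle (11w/v% SBE-β-CD, pH4) or compound infused via jugular vein for 30 min. Carotid arterial pressure and ECG recorded; QT corrected by Bazett. Heart rate, QTc, SBP and DBP expressed as change from baseline.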

[9] = Plasma concentration in Hartley guinea pig at 180 mg/kg, iv measured after 30 mins by LC-MS/MS analysis; assay type: ADME, organism-based, Cavia porcellus
In short: (§4)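 Anesthetized guinea pigs received a 30-min iv infusion. Blood was taken at the end of infusion and centrifuged, and plasma concentration (C30min) was measured by LC-MS/MS.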

[10] = Cardiotoxicity in iv dosed Hartley guinea pig assessed as decrease in blood pressure measured after 30 mins; assay type: toxicity, organism-based, Cavia porcellus; conditions: in vivo, 0.5 h; in short: as §3
[11] = Free plasma concentration in Hartley guinea pig serum assessed as fraction unbound at 180 mg/kg, iv measured after 30 mins by LC-MS/MS analysis; assay type: ADME, organism-based, Cavia porcellus; conditions: in vivo, 0.5 h
In short: (§5)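 Unbound plasma concentration at end of 30-min iv infusion in anesthetized guinea pigs: LC-MS/MS plasma C30min multiplied by fraction unbound, with plasma fu assumed equal to serum fu (equilibrium dialysis, 500 µg/mL in guinea pig serum).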

[12] = Cardiotoxicity in iv dosed Hartley guinea pig assessed as increase in QT prolongation measured after 30 mins; assay type: toxicity, organism-based, Cavia porcellus; conditions: in vivo, 0.5 h; in short: as §3
[13] = Plasma concentration in Hartley guinea pig at 60 mg/kg, iv measured after 30 mins by LC-MS/MS analysis; assay type: ADME, organism-based, Cavia porcellus; in short: as §4
[14] = Free plasma concentration in Hartley guinea pig serum assessed as fraction unbound at 60 mg/kg, iv measured after 30 mins by LC-MS/MS analysis; assay type: ADME, organism-based, Cavia porcellus; conditions: in vivo, 0.5 h; in short: as §5
[15] = Free plasma concentration in Hartley guinea pig serum assessed as fraction unbound at 135 mg/kg, iv measured after 30 mins by LC-MS/MS analysis; assay type: ADME, organism-based, Cavia porcellus; conditions: in vivo, 0.5 h; in short: as §5
[16] = Plasma concentration in Hartley guinea pig at 135 mg/kg, iv measured after 30 mins by LC-MS/MS analysis; assay type: ADME, organism-based, Cavia porcellus; in short: as §4
[17] = target: Voltage-gated inwardly rectifying potassium channel KCNH2 (Homo sapiens, UniProt Q12809); experiment: Inhibition of human ERG expressed in CHO cells by whole cell Q-patch clamp assay; assay type: cell-based
[18] = Toxicity in iv dosed Sprague-Dawley rat assessed as maximum tolerated dose administered for 4 days; assay type: organism-based; conditions: in vivo, time 4 day
In short: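 Six-week-old male and female Sprague Dawley rats received intravenous bolus doses via the tail vein for 4 days. MTD was assessed under repeated dosing.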

[19] = Cardiotoxicity in Hartley guinea pig assessed as decrease in blood pressure at 150 mg/kg, iv measured after 30 mins; assay type: toxicity, organism-based, Cavia porcellus; conditions: in vivo, 0.5 h; in short: as §3
[20] = Genotoxicity in mouse lymphoma cell; assay type: toxicity; conditions: lymphoma cell line
[21] = Plasma concentration in Hartley guinea pig at 150 mg/kg, iv measured after 30 mins by LC-MS/MS analysis; assay type: ADME, organism-based, Cavia porcellus; in short: as §4
[22] = Free plasma concentration in Hartley guinea pig serum assessed as fraction unbound at 150 mg/kg, iv measured after 30 mins by LC-MS/MS analysis; assay type: ADME, organism-based, Cavia porcellus; conditions: in vivo, 0.5 h; in short: as §5
[23] = Toxicity in iv dosed cynomolgus monkey assessed as maximum tolerated dose administered for 14 days; assay type: organism-based, Macaca fascicularis; conditions: in vivo, time 14 day
In short: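 Three-year-old female cynomolgus monkeys were dosed intravenously for 14 days as a 30-min infusion via the saphenous vein. MTD was assessed under repeated dosing.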

[24] = in the assay text read “LCMS assay” for “fluorescamine assay”

Voltage-gated inwardly rectifying potassium channel KCNH2, sequence (Q12809 whole entry): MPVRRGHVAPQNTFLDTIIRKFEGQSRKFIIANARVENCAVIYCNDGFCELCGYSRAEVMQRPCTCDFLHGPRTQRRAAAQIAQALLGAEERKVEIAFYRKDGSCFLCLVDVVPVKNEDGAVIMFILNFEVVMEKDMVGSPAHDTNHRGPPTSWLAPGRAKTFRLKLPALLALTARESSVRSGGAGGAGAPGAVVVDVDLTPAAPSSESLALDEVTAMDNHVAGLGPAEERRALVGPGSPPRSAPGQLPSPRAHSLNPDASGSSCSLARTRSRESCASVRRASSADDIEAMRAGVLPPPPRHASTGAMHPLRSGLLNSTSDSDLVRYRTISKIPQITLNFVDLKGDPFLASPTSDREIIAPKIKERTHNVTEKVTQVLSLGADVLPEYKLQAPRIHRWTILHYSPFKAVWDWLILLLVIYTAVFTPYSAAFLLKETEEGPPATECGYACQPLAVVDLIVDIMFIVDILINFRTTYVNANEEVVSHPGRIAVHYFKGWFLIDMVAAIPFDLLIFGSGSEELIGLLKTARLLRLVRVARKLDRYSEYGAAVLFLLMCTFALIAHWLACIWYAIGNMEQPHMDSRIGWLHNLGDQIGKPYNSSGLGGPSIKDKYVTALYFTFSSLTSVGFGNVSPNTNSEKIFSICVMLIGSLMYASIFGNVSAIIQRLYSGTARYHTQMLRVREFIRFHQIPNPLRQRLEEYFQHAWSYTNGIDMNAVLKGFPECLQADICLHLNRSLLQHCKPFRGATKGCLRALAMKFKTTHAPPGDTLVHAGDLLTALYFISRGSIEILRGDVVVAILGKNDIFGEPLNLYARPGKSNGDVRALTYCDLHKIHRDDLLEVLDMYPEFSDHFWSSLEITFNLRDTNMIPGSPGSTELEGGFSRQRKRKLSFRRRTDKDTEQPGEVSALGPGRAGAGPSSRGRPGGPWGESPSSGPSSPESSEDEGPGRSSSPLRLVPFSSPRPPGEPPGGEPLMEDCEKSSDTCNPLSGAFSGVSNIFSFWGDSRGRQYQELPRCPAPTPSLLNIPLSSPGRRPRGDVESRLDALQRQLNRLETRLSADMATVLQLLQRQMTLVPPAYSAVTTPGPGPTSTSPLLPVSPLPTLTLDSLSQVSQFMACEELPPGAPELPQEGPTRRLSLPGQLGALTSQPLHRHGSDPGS

Row | Compound | MIC (Klebsiella pneumoniae [1]) [µg/mL] | MIC (Escherichia coli) [µg/mL] | IC50 [2, 24] [µM] | fraction unbound at 4 h, 1 ug/ml [3] | fraction unbound at 4 h, 1 ug/ml [4] | MTD [5] [mg/kg] | Activity (Klebsiella pneumoniae [6]) [log10CFU] | IC50 [2] [µM] | also measured
1 | C[C@H](O)c1nccn1[C@H](CN)c1cc(-c2ccc(C#C[C@@H]3[C@H]4CN(CCCC(=O)O)C[C@@H]34)cc2)on1 | 16 (≈ 32.7 µM) | 4 (≈ 8.17 µM) |  |  |  |  |  |  | 
2 | C[C@H](O)c1nccn1Cc1cc(-c2ccc(C#CC34CC(N)(C3)C4)cc2)no1 | 2 (≈ 5.34 µM) | 0.5 (≈ 1.34 µM) | 0.065 | 0.069 | 0.035 |  |  |  | 
3 | C[C@H](O)c1nccn1[C@H](CN)c1cc(-c2ccc(C#CC34CC(N)(C3)C4)cc2)on1 | 2 (≈ 4.96 µM) | 0.5 (≈ 1.24 µM) | 0.279 | 0.084 | 0.103 | 100 | -2.48 |  | 
4 | COCCN1CCN(c2ccc(C#Cc3cc(Cn4ccnc4[C@H](C)O)no3)cc2)CC1 | 0.5 (≈ 1.15 µM) | 0.25 (≈ 0.574 µM) |  | 0.083 | 0.09 |  |  | 0.071 | 
5 | C[C@H](O)c1nccn1Cc1cc(-c2ccc(C#CC3(N)CC3)cc2)on1 | 1 (≈ 2.87 µM) | 0.5 (≈ 1.44 µM) | 0.046 | 0.099 | 0.07 |  |  |  | Activity (Klebsiella pneumoniae [7]): 67%
6 | C[C@H](O)c1nccn1Cc1cc(C#Cc2ccc(CCCO)cc2)on1 | 2 (≈ 5.69 µM) | 0.5 (≈ 1.42 µM) |  | < 0.005 | < 0.005 |  |  | 0.031 | 
7 | C[C@H](O)c1nccn1Cc1cc(-c2ccc(C#C[C@H]3C[C@H](O)C3)cc2)on1 | 0.25 (≈ 0.688 µM) | 0.12 (≈ 0.33 µM) |  | 0.035 | 0.017 |  |  | 0.015 | Activity (Klebsiella pneumoniae [7]): 0%
8 | C[C@H](O)c1nccn1Cc1cc(-c2ccc(C#CC34CC(N)(C3)C4)cc2)on1 | 0.5 (≈ 1.34 µM) | 0.25 (≈ 0.668 µM) | 0.049 | 0.034 | 0.027 |  |  |  | Activity (Klebsiella pneumoniae [7]): 0%
9 | C[C@H](O)c1nccn1Cc1cc(C#Cc2ccc(OC3CN(CCCO)C3)cc2)on1 | 8 (≈ 18.9 µM) | 2 (≈ 4.73 µM) |  | 0.165 | 0.261 |  |  | 0.378 | 
10 | C[C@H](O)c1nccn1Cc1cc(-c2ccc(C#C[C@@H]3[C@H]4CN(C=O)C[C@@H]34)cc2)on1 | 2 (≈ 4.97 µM) | 1 (≈ 2.48 µM) |  | 0.09 | 0.095 | 100 | -2.84 | 0.039 | 
11 | C[C@H](O)c1nccn1[C@H](CN)c1cc(-c2ccc(C#CC3(N)CC3)cc2)on1 | 8 (≈ 21.2 µM) | 2 (≈ 5.3 µM) | 0.282 |  |  |  |  |  | 
12 | C[C@H](O)c1nccn1Cc1cc(-c2ccc(C#CCCCO)cc2)on1 | 2 (≈ 5.69 µM) | 1 (≈ 2.85 µM) |  | 0.049 | 0.031 |  |  | 0.051 | 
13 | C[C@H](O)c1nccn1[C@H](CN)c1cc(-c2ccc(C#C[C@@H]3[C@H]4CN(C=O)C[C@@H]34)cc2)on1 | 2 (≈ 4.64 µM) | 1 (≈ 2.32 µM) |  | 0.18 | 0.275 | ≥ 200 | -2.47 |  | Activity [8]: Toxic; concentration at 0.5 h [9]: 233 µg/mL; Activity [10]: Toxic; Cp(f) [11]: 59.4 µg/mL; Activity [12]: Toxic
14 | C[C@H](O)c1nccn1[C@H](CN)c1cc(-c2ccc(C#C[C@H]3C[C@H](O)C3)cc2)on1 | 1 (≈ 2.55 µM) | 0.25 (≈ 0.637 µM) | < 0.037 | 0.07 | 0.074 | ≥ 200 | -1.99 |  | concentration at 0.5 h [13]: 90.7 µg/mL; Activity [8]: Toxic; Activity [10]: Toxic; Cp(f) [14]: 15.6 µg/mL; Activity [12]: Toxic
15 | C[C@H](O)c1nccn1Cc1cc(-c2ccc(C#CC3(N)CC3)cc2)no1 | 4 (≈ 11.5 µM) | 1 (≈ 2.87 µM) | 0.193 | 0.15 | 0.115 |  |  |  | 
16 | C[C@H](O)CN1C[C@@H]2[C@@H](C#Cc3ccc(-c4cc([C@@H](CN)n5ccnc5[C@H](C)O)no4)cc3)[C@@H]2C1 | 4 (≈ 8.67 µM) | 1 (≈ 2.17 µM) |  | 0.151 | 0.212 | ≥ 200 | -1.19 |  | Activity [8]: Toxic; Activity [10]: Toxic; Cp(f) [15]: 36 µg/mL; concentration at 0.5 h [16]: 132 µg/mL; Activity [12]: Toxic
17 | C[C@H](O)c1nccn1Cc1cc(-c2ccc(C#C[C@@H]3[C@H]4CN(CCCC(=O)O)C[C@@H]34)cc2)on1 | 4 (≈ 8.69 µM) | 2 (≈ 4.34 µM) |  | 0.241 | 0.223 | ≥ 200 | -1.63 | 0.101 | IC50 [17]: > 1000 µM; Activity [8]: Non-Toxic; MTD at 96 h [18]: 400 mg/kg; Activity [19]: Non-Toxic; Activity [20]: Non-Toxic; concentration at 0.5 h [21]: 378 µg/mL; Cp(f) [22]: 87.3 µg/mL; Activity [12]: Non-Toxic; MTD at 336 h [23]: > 400 mg/kg
18 | COCC(O)CN1C[C@@H]2[C@@H](C#Cc3ccc(-c4cc(Cn5ccnc5[C@H](C)O)on4)cc3)[C@@H]2C1 (mixture of isomers) | 0.5 | 0.5 |  | 0.077 | 0.076 |  |  | 0.097 | Activity (Klebsiella pneumoniae [7]): 17%
19 | COCC(O)CN1C[C@@H]2[C@@H](C#Cc3ccc(-c4cc(Cn5ccnc5[C@H](C)O)no4)cc3)[C@@H]2C1 (mixture of isomers) | 0.5 | 0.5 |  | 0.082 | 0.065 |  |  | 0.071 | Activity (Klebsiella pneumoniae [7]): 33%
